Positions of bridges follow the written chain, without caps; N, C: chain ends. Residues, ends and D or L forms follow the SMILES beside them.
How the values were obtained:
[1] = molecular target: Kallikrein-4 (Homo sapiens, UniProt Q9Y5K2); assay: Inhibition of KLK4 (unknown origin) expressed in sf9 cells using Ac-FVQR-pNA as substrate preincubated for 30 mins followed by substrate addition and measured for 7 mins by spectrophotometric method
[2] = Drug uptake in human HeLa cells at 4 uM using Alexa Fluor 488 conjugated test compound after 1 hr by trypan blue dye based flow cytometry relative to HIV-Tat; assay type: ADME, cell-based
Procedure, shortened: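 HeLa cells given Alexa Fluor 488-conjugated peptides (4 μM). Mean fluorescence measured by flow cytometry before and after trypan blue quenching of extracellular signal. Values normalized to the HIV-TAT positive control (post-trypan blue). Three independent experiments, SD; one-way ANOVA with Tukey's post hoc test.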

[3] = molecular target: T1, Kallikrein-5 (Homo sapiens, UniProt Q9Y337); assay: Inhibition of KLK5 (unknown origin) expressed in Pichia pastoris strain X-33 using Ac-YRSR-pNA as substrate preincubated for 30 mins followed by substrate addition and measured for 7 mins by spectrophotometric method
T1 sequence (Q9Y337 whole entry): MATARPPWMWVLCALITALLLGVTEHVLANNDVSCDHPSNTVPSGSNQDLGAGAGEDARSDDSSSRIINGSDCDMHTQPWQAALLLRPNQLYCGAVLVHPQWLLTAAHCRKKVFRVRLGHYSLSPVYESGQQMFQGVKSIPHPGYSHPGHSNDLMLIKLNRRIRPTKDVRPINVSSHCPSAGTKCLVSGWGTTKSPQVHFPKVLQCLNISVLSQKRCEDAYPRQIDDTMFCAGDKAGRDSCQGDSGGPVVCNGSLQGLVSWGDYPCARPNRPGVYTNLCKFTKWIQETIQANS

[4] = molecular target: Plasminogen (Homo sapiens, UniProt P00747); assay: Inhibition of plasmin (unknown origin) using Ac-RM(O2)YR-pNA as substrate preincubated for 30 mins followed by substrate addition and measured for 7 mins by spectrophotometric method
[5] = molecular target: Trypsin (Homo sapiens, UniProt P07477+P07478+P35030); assay: Inhibition of trypsin (unknown origin) using Bz-FVR-pNA as substrate preincubated for 30 mins followed by substrate addition and measured for 7 mins by spectrophotometric method; assay type: protein assay
[6] = molecular target: Prothrombin (Homo sapiens, UniProt P00734); assay: Inhibition of thrombin (unknown origin) using Bz-FVR-pNA as substrate preincubated for 30 mins followed by substrate addition and measured for 7 mins by spectrophotometric method
[7] = system: HeLa; assay: Cytotoxicity against human HeLa cells up to 64 uM after 2 hrs by resazurin dye based assay; assay type: cell-based
Procedure, shortened: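 HeLa cells exposed to peptides for 2 h, concentrations up to 64 μM. Resazurin then added for 18 h at 37 °C. Resorufin absorbance read at 540 and 620 nm, and viability % expressed as the A620/A540 ratio. Three independent experiments, standard deviation.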

[8] = Stability in human serum at 200 uM up to 24 hrs by RP-HPLC analysis; assay type: ADME, cell-free
Procedure, shortened: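 Peptides incubated in human serum for up to 24 h. At each time point, the area of the peptide peak on analytical HPLC is expressed as a percentage of the peptide peak in PBS at 0 h. Three independent experiments, SD.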

[9] = molecular target: T2, Kallikrein-14 (Homo sapiens, UniProt Q9P0G3); assay: Inhibition of KLK14 (unknown origin) expressed in sf9 cells using Ac-YANR-pNA as substrate preincubated for 30 mins followed by substrate addition and measured for 7 mins by spectrophotometric method
T2 sequence (Q9P0G3 whole entry): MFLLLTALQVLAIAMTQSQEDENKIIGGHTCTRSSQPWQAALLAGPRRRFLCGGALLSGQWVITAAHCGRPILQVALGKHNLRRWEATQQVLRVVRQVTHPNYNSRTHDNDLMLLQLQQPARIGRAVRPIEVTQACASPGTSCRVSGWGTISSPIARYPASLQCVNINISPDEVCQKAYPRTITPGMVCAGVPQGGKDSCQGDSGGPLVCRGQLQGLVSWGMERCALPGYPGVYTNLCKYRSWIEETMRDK

[10] = molecular target: T3, Coagulation factor XII (Homo sapiens, UniProt P00748); assay: Inhibition of factor 12a (unknown origin) using Ac-QRFR-pNA as substrate preincubated for 30 mins followed by substrate addition and measured for 7 mins by spectrophotometric method
T3 sequence (P00748 whole entry): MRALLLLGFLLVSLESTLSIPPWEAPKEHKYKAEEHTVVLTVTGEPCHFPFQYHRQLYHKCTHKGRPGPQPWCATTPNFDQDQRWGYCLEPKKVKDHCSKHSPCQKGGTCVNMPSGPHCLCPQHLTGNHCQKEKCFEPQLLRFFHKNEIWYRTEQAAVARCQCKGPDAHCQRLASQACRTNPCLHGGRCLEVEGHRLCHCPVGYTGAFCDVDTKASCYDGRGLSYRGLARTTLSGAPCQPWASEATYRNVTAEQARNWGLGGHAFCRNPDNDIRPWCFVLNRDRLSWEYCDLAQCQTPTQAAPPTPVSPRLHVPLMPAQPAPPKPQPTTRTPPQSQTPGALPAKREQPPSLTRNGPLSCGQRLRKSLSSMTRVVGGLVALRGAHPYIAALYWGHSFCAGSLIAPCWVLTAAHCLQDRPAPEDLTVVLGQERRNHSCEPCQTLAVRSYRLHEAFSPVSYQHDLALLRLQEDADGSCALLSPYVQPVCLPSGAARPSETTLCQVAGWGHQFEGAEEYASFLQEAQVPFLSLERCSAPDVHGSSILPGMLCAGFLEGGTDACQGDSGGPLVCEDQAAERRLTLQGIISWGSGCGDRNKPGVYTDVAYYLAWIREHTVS

[11] = molecular target: Plasma kallikrein (Homo sapiens, UniProt P03952); assay: Inhibition of plasma kallikrein (unknown origin) using Ac-NLTR-pNA as substrate preincubated for 30 mins followed by substrate addition and measured for 7 mins by spectrophotometric method
[12] = molecular target: Kallikrein-7 (Homo sapiens, UniProt P49862); assay: Inhibition of KLK7 (unknown origin) expressed in Pichia pastoris strain X-33 using KHLY-pNA as substrate preincubated for 30 mins followed by substrate addition and measured for 7 mins by spectrophotometric method
[13] = molecular target: Coagulation factor X (Homo sapiens, UniProt P00742); assay: Inhibition of factor 10a (unknown origin) using Ac-QRSR-pNA as substrate preincubated for 30 mins followed by substrate addition and measured for 7 mins by spectrophotometric method
Sequence of Coagulation factor X (P00742 41-179 limits assumed): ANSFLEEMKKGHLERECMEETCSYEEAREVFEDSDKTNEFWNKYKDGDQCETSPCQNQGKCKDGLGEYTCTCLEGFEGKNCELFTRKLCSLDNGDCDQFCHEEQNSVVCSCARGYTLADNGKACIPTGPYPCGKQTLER
Sequence of Coagulation factor X (P00742 235-488 limits assumed): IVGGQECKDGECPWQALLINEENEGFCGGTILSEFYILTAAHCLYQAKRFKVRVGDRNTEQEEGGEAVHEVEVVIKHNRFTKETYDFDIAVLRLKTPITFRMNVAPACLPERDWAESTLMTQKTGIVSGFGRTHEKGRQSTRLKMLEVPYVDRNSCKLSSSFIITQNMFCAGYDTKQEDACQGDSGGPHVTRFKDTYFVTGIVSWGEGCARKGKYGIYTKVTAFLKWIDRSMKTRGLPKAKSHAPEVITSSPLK

Sequence of Kallikrein-4 (Q9Y5K2 whole entry): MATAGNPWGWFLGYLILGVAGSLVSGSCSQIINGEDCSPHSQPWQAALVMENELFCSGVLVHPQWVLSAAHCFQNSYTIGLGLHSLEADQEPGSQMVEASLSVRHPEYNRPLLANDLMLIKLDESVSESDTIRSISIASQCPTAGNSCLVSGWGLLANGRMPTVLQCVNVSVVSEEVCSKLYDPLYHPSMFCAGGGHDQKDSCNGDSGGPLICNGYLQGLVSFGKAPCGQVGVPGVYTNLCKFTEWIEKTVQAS
Sequence of Plasma kallikrein (P03952 20-390 limits assumed): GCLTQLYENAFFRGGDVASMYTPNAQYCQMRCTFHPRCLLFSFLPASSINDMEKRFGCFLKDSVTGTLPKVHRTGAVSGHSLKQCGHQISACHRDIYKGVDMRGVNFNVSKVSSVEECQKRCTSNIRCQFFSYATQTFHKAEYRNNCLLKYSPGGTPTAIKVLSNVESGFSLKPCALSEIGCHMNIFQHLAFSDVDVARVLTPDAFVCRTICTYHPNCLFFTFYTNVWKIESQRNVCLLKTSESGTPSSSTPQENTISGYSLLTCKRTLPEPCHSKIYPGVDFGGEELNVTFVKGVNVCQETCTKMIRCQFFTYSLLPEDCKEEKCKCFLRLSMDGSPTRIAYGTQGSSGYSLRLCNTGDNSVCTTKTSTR
Sequence of Plasma kallikrein (P03952 391-638 limits assumed): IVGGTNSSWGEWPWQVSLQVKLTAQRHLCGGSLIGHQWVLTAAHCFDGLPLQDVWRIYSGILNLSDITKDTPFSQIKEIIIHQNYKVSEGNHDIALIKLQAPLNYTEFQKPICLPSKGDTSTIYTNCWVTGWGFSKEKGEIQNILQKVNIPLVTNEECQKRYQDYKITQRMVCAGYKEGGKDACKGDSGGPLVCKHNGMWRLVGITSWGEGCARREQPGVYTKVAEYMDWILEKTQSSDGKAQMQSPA
Sequence of Plasminogen (P00747 97-580 limits assumed): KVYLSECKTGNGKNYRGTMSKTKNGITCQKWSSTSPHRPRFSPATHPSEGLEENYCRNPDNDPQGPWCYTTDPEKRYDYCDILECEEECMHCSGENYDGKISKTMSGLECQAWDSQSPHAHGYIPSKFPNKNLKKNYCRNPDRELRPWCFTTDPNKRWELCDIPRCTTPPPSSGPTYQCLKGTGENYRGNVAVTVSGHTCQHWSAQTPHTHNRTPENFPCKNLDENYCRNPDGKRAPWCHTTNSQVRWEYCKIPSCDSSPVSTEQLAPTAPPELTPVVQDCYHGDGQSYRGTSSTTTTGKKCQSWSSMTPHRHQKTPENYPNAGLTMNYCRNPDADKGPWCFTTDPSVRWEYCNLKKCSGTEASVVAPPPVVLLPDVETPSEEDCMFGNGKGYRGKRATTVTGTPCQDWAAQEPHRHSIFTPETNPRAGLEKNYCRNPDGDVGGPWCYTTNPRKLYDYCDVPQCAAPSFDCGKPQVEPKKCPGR
Sequence of Plasminogen (P00747 581-810 limits assumed): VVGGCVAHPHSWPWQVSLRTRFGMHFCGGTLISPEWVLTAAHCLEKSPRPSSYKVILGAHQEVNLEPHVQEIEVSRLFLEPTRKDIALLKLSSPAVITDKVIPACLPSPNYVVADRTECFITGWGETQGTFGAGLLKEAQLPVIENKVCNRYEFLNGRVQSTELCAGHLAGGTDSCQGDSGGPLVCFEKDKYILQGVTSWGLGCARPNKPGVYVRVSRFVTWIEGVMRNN
Sequence of Kallikrein-7 (P49862 whole entry): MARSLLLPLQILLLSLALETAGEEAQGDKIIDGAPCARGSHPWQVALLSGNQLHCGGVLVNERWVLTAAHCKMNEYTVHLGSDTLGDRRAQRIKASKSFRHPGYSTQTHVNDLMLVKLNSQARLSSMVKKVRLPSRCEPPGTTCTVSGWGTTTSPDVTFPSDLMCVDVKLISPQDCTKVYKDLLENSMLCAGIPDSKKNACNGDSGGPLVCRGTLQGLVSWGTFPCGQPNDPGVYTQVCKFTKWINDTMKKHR

Row | SMILES | Ki [1] [nM] | Drug uptake [2] | Activity [7] | other results
1 | CC[C@H](C)[C@@H]1NC(=O)[C@@H]2CSSC[C@@H]3NC(=O)[C@H](Cc4ccccc4)NC(=O)CNC(=O)CNC(=O)[C@H](CC(=O)O)NC(=O)[C@H](CO)NC(=O)CNC(=O)[C@H](CO)NC(=O)CNC(=O)[C@@H]4CSSC[C@H](NC(=O)[C@H](CC(=O)O)NC(=O)[C@H](CO)NC(=O)[C@H](CC(=O)O)NC(=O)[C@H](CCCNC(=N)N)NC(=O)[C@H](CCCNC(=N)N)NC(=O)[C@H](CSSC[C@H](NC1=O)C(=O)N[C@@H](CCCNC(=N)N)C(=O)NCC(=O)N[C@@H](CC(N)=O)C(=O)NCC(=O)N[C@@H](Cc1ccc(O)cc1)C(=O)N4)NC(=O)[C@H](CCCCN)NC(=O)[C@H](CCCCN)NC(=O)[C@H](CC(C)C)NC(=O)[C@H]([C@@H](C)CC)NC(=O)[C@H](CCCCN)NC(=O)[C@@H]1CCCN1C3=O)C(=O)N1CCC[C@H]1C(=O)NCC(=O)N[C@@H](C)C(=O)N2 | 1.3 |  |  | 
2 | CC[C@H](C)[C@@H]1NC(=O)[C@@H]2CSSC[C@@H]3NC(=O)[C@H](C(C)C)NC(=O)CNC(=O)CNC(=O)[C@H](CC(=O)O)NC(=O)[C@H](CO)NC(=O)CNC(=O)[C@H](CO)NC(=O)CNC(=O)[C@@H]4CSSC[C@H](NC(=O)[C@H](CC(=O)O)NC(=O)[C@H](CO)NC(=O)[C@H](CC(=O)O)NC(=O)[C@H](CCCNC(=N)N)NC(=O)[C@H](CCCNC(=N)N)NC(=O)[C@H](CSSC[C@H](NC1=O)C(=O)N[C@@H](CCCNC(=N)N)C(=O)NCC(=O)N[C@@H](CC(N)=O)C(=O)NCC(=O)N[C@@H](Cc1ccc(O)cc1)C(=O)N4)NC(=O)[C@H](CCCCN)NC(=O)[C@H](CCCCN)NC(=O)[C@H](CC(C)C)NC(=O)[C@H]([C@@H](C)CC)NC(=O)[C@H](CCCCN)NC(=O)[C@H](CCC(N)=O)NC3=O)C(=O)N1CCC[C@H]1C(=O)NCC(=O)N[C@@H](C)C(=O)N2 | 0.13 |  |  | 
3 | CC[C@H](C)[C@@H]1NC(=O)[C@@H]2CSSC[C@@H]3NC(=O)[C@H](C(C)C)NC(=O)CNC(=O)CNC(=O)[C@H](CC(=O)O)NC(=O)[C@H](CO)NC(=O)CNC(=O)[C@H](CO)NC(=O)CNC(=O)[C@@H]4CSSC[C@H](NC(=O)[C@H](CC(=O)O)NC(=O)[C@H](CO)NC(=O)[C@H](CC(=O)O)NC(=O)[C@H](CCCNC(=N)N)NC(=O)[C@H](CCCNC(=N)N)NC(=O)[C@H](CSSC[C@H](NC1=O)C(=O)N[C@@H](CCCNC(=N)N)C(=O)NCC(=O)N[C@@H](CC(N)=O)C(=O)NCC(=O)N[C@@H](Cc1ccc(O)cc1)C(=O)N4)NC(=O)[C@H](CCCCN)NC(=O)[C@H](CCCCN)NC(=O)[C@H](CC(C)C)NC(=O)[C@H]([C@@H](C)CC)NC(=O)[C@H](CCCNC(=N)N)NC(=O)[C@@H]1CCCN1C3=O)C(=O)N1CCC[C@H]1C(=O)NCC(=O)N[C@@H](C)C(=O)N2 | 0.3 | Not Active |  | 
4 | CC[C@H](C)[C@@H]1NC(=O)[C@@H]2CSSC[C@@H]3NC(=O)[C@H](Cc4ccccc4)NC(=O)CNC(=O)CNC(=O)[C@H](CC(=O)O)NC(=O)[C@H](CO)NC(=O)CNC(=O)[C@H](CO)NC(=O)CNC(=O)[C@@H]4CSSC[C@H](NC(=O)[C@H](CC(=O)O)NC(=O)[C@H](CO)NC(=O)[C@H](CC(=O)O)NC(=O)[C@H](CCC(N)=O)NC(=O)[C@H](CCC(N)=O)NC(=O)[C@H](CSSC[C@H](NC1=O)C(=O)N[C@@H](CCCCN)C(=O)NCC(=O)N[C@@H](CC(N)=O)C(=O)NCC(=O)N[C@@H](Cc1ccc(O)cc1)C(=O)N4)NC(=O)[C@H](CCC(N)=O)NC(=O)[C@H](CCC(N)=O)NC(=O)[C@H](CC(C)C)NC(=O)[C@H]([C@@H](C)CC)NC(=O)[C@H](CCCNC(=N)N)NC(=O)[C@H](CCC(N)=O)NC3=O)C(=O)N1CCC[C@H]1C(=O)NCC(=O)N[C@@H](C)C(=O)N2 (cyclo(ACICKGNGYCGSGSDGGFCQRILQQCQQDSDCPG); disulfide 2-19, 4-26, 10-32) | 0.44 | Not Active | Non-Toxic | Ki [3]: > 10000 nM; Ki [4]: > 10000 nM; Ki [5]: 6.9 nM; Ki [6]: > 10000 nM; Stability [8]: Stable; Ki [9]: > 10000 nM; Ki [10]: > 10000 nM; Ki [11]: > 10000 nM; Ki [12]: > 10000 nM; Ki [13]: 520 nM
5 | CC[C@H](C)[C@@H]1NC(=O)[C@@H]2CSSC[C@@H]3NC(=O)[C@H](C(C)C)NC(=O)CNC(=O)CNC(=O)[C@H](CC(=O)O)NC(=O)[C@H](CO)NC(=O)CNC(=O)[C@H](CO)NC(=O)CNC(=O)[C@@H]4CSSC[C@H](NC(=O)[C@H](CC(=O)O)NC(=O)[C@H](CO)NC(=O)[C@H](CC(=O)O)NC(=O)[C@H](CCC(N)=O)NC(=O)[C@H](CCC(N)=O)NC(=O)[C@H](CSSC[C@H](NC1=O)C(=O)N[C@@H](CCCCN)C(=O)NCC(=O)N[C@@H](CC(N)=O)C(=O)NCC(=O)N[C@@H](Cc1ccc(O)cc1)C(=O)N4)NC(=O)[C@H](CCC(N)=O)NC(=O)[C@H](CCC(N)=O)NC(=O)[C@H](CC(C)C)NC(=O)[C@H]([C@@H](C)CC)NC(=O)[C@H](CCCNC(=N)N)NC(=O)[C@@H]1CCCN1C3=O)C(=O)N1CCC[C@H]1C(=O)NCC(=O)N[C@@H](C)C(=O)N2 (cyclo(ACICKGNGYCGSGSDGGVCPRILQQCQQDSDCPG); disulfide 2-19, 4-26, 10-32) | 1.8 | Not Active | Non-Toxic | 

Reference: ChEMBL document CHEMBL4325933, “Potent, Selective, and Cell-Penetrating Inhibitors of Kallikrein-Related Peptidase 4 Based on the Cyclic Peptide MCoTI-II” (ACS Med Chem Lett, 2018)
